Screening results (PubChem)
ABHD4 inh: ABHD4 (mouse) inhibition, primary FP screen | purified mABHD4, FP-Rh probe fluorescence polarization | inhibition, % at 8.92 µM | 370,000 compounds, 0.54% hits | AID 720543;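 active means inhibition exceeding the mean over every tested compound plus 3 SD, cut at about 30% in these data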
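Assay system: mouse ABHD4 enzyme, wild type / Also added: fluorescent activity-based probe FP-Rh / Doses: single nominal dose of 8.92 µM, 0.89% DMSO final / Timing: 45 min compound pre-incubation plus 60 min probe step, 25 °C / Signal: FP readout, ex 525 nm / em 598 nm / Control set: S159A mutant/DMSO as 100%, compound-well median as 0%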
HTRA1 inh: HTRA1 (human) protease inhibition. 340,000 compounds, 0.5% hits. recombinant HTRA1, FP-rhodamine activity-based probe, fluorescence polarization. Q92743. inhibition, % at 5.96 µM; in the data active means inhibition above about 36%
Target sequence (Q92743 whole entry, looked up): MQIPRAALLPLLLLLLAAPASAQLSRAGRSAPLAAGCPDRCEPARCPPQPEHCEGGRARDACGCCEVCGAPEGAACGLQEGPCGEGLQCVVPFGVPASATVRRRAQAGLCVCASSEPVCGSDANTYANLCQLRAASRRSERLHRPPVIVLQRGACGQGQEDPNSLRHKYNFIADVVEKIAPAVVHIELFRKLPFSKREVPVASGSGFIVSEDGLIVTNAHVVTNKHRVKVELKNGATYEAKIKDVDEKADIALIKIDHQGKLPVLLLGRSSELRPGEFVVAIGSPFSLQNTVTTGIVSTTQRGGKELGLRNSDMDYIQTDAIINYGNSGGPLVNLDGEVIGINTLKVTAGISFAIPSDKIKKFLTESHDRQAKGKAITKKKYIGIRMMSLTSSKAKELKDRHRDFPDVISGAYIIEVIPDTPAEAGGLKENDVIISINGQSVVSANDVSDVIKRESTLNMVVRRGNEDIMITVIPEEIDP
SIAE inh: inhibitors of human sialic acid acetylesterase SIAE; SIAE FP-Rh probe binding, fluorescence polarization; Q9HAT2; inhibition, % at 9.66 µM; 370,000 compounds, 0.69% hits;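 active means inhibition above a cutoff: mean of compounds within the control limits plus 3 SD of those, cut at about 17% in these data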
RBBP9 inh: human RBBP9 hydrolase inhibition. inhibition, % at 7.94 µM. recombinant RBBP9, FP-Rh probe fluorescence polarization. O75884. 220,000 compounds, 0.2% hits;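 active means inhibition above the campaign mean of all tested compounds plus 3 SD, cut at about 14% in these data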
Target sequence (O75884 whole entry, looked up): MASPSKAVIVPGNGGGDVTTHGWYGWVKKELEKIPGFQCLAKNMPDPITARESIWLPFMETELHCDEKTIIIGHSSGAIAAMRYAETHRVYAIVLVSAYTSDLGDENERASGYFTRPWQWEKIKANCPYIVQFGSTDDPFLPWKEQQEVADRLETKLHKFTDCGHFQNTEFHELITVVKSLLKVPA
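system = RBBP9 protein | input = RBBP9 at 2.5 µM in dispensed solution, before mixing | measured by = fluorescence polarization (mP), excitation 525 nm, emission 598 nm | incubation = enzyme-compound preincubation 30 min, then probe labeling 45 min, 25 °C | buffer or medium = Tris-NaCl-Pluronic buffer, pH 8.0 | compound = single dose 7.94 µM | also added = FP-Rh probe, 375 nM dispensing solution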
SIAE inh conf: confirmation of human SIAE inhibitors. shares compounds with SIAE inh. SIAE FP-Rh activity-based probe, fluorescence polarization. inhibition, % at 9.66 µM. 2,300 compounds, 13% hits. AID 1117263;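 active means mean inhibition of the replicates above the hit cutoff set in the primary screen, cut at about 17% in these data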;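 further: inhibitors lower polarization as more probe stays unbound to SIAE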
A number is an active result; n = inactive; x = no result shown. In the library only some 1.4% were active in any assay of this set; here they are far more common.

SMILES	ABHD4 inh	HTRA1 inh	SIAE inh	RBBP9 inh	SIAE inh conf
CC1(C(=O)Nc2cccc(OC(F)(F)F)c2)Cc2c(-c3ccc(C(N)=O)cc3)ccnc2O1 (configuration not stated)	n	x	n	x	x
O=C1NC(=Nc2ccccc2)S/C1=C\C=C\c1ccco1	n	n	24	n	n
CC(C)=CCc1cc(-c2oc3cc(O)cc(O)c3c(=O)c2O)ccc1O	n	n	23	x	n
O=C(C(=O)N1CCN(C(=O)c2ccccc2C(F)(F)F)CC1)c1cccc(C(F)(F)F)c1	n	x	n	x	x
O=[N+]([O-])c1ccccc1/C=N/n1c(-c2cccnc2)n[nH]c1=S	n	n	17	n	n
COc1ccc(NC(C)=O)c([N+](=O)[O-])c1[N+](=O)[O-]	n	n	n	x	x
Cc1ccccc1N=C1Nc2ccccc2N[C@]12C[C@H]1CCC(=O)N3CC[C@@H](C2)[C@@H]13	n	n	18	x	n
COc1cc(-c2nnc(CSc3nnc(Nc4ccc(Oc5ccccc5)cc4)s3)o2)cc(OC)c1OC	n	n	19	n	n
CN(C(=O)c1ccc(N2CCOCC2)c([N+](=O)[O-])c1)C1CCCCC1	n	n	17	x	n
Cc1cccc(N=C2NC(=O)/C(=C/c3cccn3C)S2)c1C	n	n	n	n	x
C[C@H]1COc2cc(N3CCCCC3)ccc2S(=O)(=O)N1	n	x	n	x	x
COc1ccccc1Nc1cc(C)nc(Nc2ccccc2OC)n1	n	n	n	x	x
O=C(O)c1ccc(-c2cccc(Cl)c2)o1	n	n	18	n	n
Cc1ccc(CNc2ccc3c(c2)ncn3C)cc1	n	n	n	n	x
CCCN(CC(=O)Nc1ccccc1C)C(=O)/C=C/c1ccc(OC)c(OC)c1	n	n	n	x	x
COCCN(CC(=O)Nc1cccc(C)c1C)C(=O)c1oc2c(Cl)cccc2c1C	n	n	28	x	n
CCN(CC)S(=O)(=O)c1ccc(C(=O)NCCSc2c[nH]c3ccccc23)cc1	n	n	18.9	n	n
O=C(Nc1cccc(C(F)(F)F)c1)c1csc([C@@H]2O[C@H](CO)[C@H](O)[C@H](O)[C@H]2O)n1	n	x	n	x	x
COCCCNC(=O)C[C@H]1C[C@@]2(C(=O)OC)C(=C[C@H](C3CCCC3)O[C@@H]2C)N(Cc2ccco2)C1=O	n	x	n	x	x
C[C@H]1C(=O)N2[C@@H](C[C@]3(c4c[nH]c5ccccc45)c4ccccc4N(S(=O)(=O)c4ccccc4)[C@H]23)C(=O)N1C	n	x	n	x	x
CCCNS(=O)(=O)c1cccc(C(=O)NNC(=O)c2cc(C)oc2C)c1	n	n	17.3	x	n
CSc1ccc(C2Nc3cccc4cccc(c34)N2)cc1	n	n	n	x	x
C/C(=N/Nc1ccnc2cc(Cl)ccc12)c1ccc(O)cc1	n	n	37	x	n
c1coc(-c2ncc[nH]2)c1	n	n	n	n	x
Cc1ccc2[nH]c(=O)c(CN(CC3COCCO3)C(=O)Nc3ccccc3F)cc2c1 (configuration not stated)	n	n	n	n	x
SMILES	ABHD4 inh	HTRA1 inh	SIAE inh	RBBP9 inh	SIAE inh conf
COC(=O)c1cc2c(c3c4cc(F)ccc4n(S(=O)(=O)c4ccccc4)c13)C(=O)N(Cc1ccccc1)C2	n	x	n	x	x
Cn1c(SCC(=O)c2ccc3c(c2)OCO3)nnc1-c1ccccn1	n	n	25	n	n
O=C(CSc1nnc(-c2cccs2)o1)c1cccc([N+](=O)[O-])c1	n	x	n	x	x
Cc1ccc(-n2c(SCc3cc(=O)n4ccsc4n3)nnc2-c2cccnc2)c(C)c1	n	n	17.3	n	n
CCOC(=O)[C@]12CCCC3=C1N(CCC3)C(=O)[C@@H](CC(=O)N1CCOCC1)C2	n	x	n	x	x
Cc1n[nH]c(=O)c2c(NC(=O)CSc3nc4ccccc4c(=O)n3C(C)C)oc(C)c12	n	n	n	x	x
Oc1c(N=Nc2ccc(F)cc2)ccc2ccccc12	n	n	n	x	x
COc1ccc(NC(=O)N(C)C[C@H]2Oc3c(NC(=O)c4ccncc4)cccc3C(=O)N([C@H](C)CO)C[C@@H]2C)cc1	n	n	23	x	n
Cc1ccc(-n2nc3ccc(N)cc3n2)cc1Cl	n	n	n	x	x
O=C(CCCSc1ccccc1)Nc1nc(-c2ccco2)c(-c2ccco2)s1	n	n	28	n	n
C=CCNC(=O)c1ccc(-c2nc3ccccc3nc2-c2ccccc2)cc1	n	n	33	x	n
CCOc1ccccc1N(CC(=O)NCCc1ccccc1)C(=O)CCC(=O)Nc1ccccn1	n	n	n	x	x
CCOc1cc(N2CCOCC2)c(OCC)cc1NC(=O)CN1C(=O)NC(C)(c2ccc(OC)cc2)C1=O (configuration not stated)	n	n	18	x	n
O=C(Nc1nc2ncccn2c1-c1ccccc1)c1ccc(F)cc1	n	x	n	x	x
CCOC(=O)[C@]12CCCCC/C=C\1N(Cc1ccc(OC)cc1)C(=O)[C@H]2CC(=O)NCC1CCCCC1	n	x	n	x	x
O=C(CSc1nnc(SCc2ccccc2Cl)s1)N/N=C/c1c[nH]c2ccccc12	n	n	28	n	n
COc1cccc(NC(=S)Nc2cc(C(=O)O)ccc2N2CC3CC(C2)c2cccc(=O)n2C3)c1 (configuration not stated)	n	n	18	n	n
COc1ccc2c(c1)CC=C1C2CCC2(C)C(=O)C(=NO)CC12 (configuration not stated)	n	n	19	x	22
Cc1cc(S(=O)(=O)N2CCN(CC(=O)NC(C)(C#N)C3CC3)CC2)ccc1Br (configuration not stated)	n	n	n	x	x
CCCOc1ccc(N2C(=O)CC(N(O)c3ccccc3)C2=O)cc1 (configuration not stated)	n	n	n	n	x
O=C(CSc1ccccn1)c1ccc2c(c1)OCO2	n	n	n	n	x
CC1=NN(c2ccc(S(=O)(=O)O)cc2C)C(=O)C1	n	n	20	n	n
CCc1nnc(NC(=O)CSc2nc3c([nH]c4ccccc43)c(=O)n2CCOC)s1	n	n	18	x	n
Cc1ccc(NC(=O)c2ccc(S(=O)(=O)N(C)c3ccccc3)cc2)cc1S(=O)(=O)N1CCOCC1	n	n	18	x	n
O=C(CCS(=O)(=O)c1ccccc1)Nc1cc(Cl)ccc1F	n	x	n	x	x
SMILES	ABHD4 inh	HTRA1 inh	SIAE inh	RBBP9 inh	SIAE inh conf
Cc1ccc(NC(=O)c2ccc(NCC3CCCO3)c([N+](=O)[O-])c2)cc1Cl (configuration not stated)	n	n	72	n	n
Cc1cc(C=O)c(C)n1-c1ccc(N2CCOCC2)c([N+](=O)[O-])c1	n	n	n	n	x
C/C(=N\Nc1nc2ccccc2[nH]1)c1ccc2c(c1)OCCO2	n	n	20	n	n
CCCCCCCCN1C(=O)[C@H](CC(=O)N2CCN(C(=O)C3CC3)CC2)C[C@@]2(C(=O)OC)CCCCC=C12	n	x	n	x	x
Cc1c(C(=O)N(C)CC(=O)Nc2cccc(F)c2)oc2c(Cl)cccc12	n	n	n	x	x
COc1ccc(COCC(O)CN2CCc3ccccc3C2)cc1OC (configuration not stated)	n	n	20	n	n
O=C(Nc1ccccc1Oc1ccsc1C(=O)O)c1ccccc1F	n	n	n	x	x
CCOC(=O)C1=Nc2cccc3c(O)ccc1c23	n	x	29.5	x	18.3
